Experimental data as given in PubChem BioAssay AID493150 (Broad Institute, 2011).
Values joined by “and” are separate entries in the source; they are usually repeats but may differ in a detail not shown here. Equal values may be shown once. Results filed as inconclusive are left out. Active and inactive are the calls of the source.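 How the source made its calls: active means compound whose fitted half-maximal growth inhibition concentration stays within ten times its top tested dose in every replicate test; inconclusive means replicate tests disagree, or flat partial inhibition, or poor curve fit; inactive means every replicate test inactive, including wrong-direction or flat responses.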

Test system: not listed separately
Assay: growth inhibition of fluconazole-resistant C. albicans, confirmation, CaCi-2 strain, Alamar Blue, dry powder, set 5 (AID 493150)
Conditions: C. albicans CaCi-2 + fluconazole, Alamar Blue growth, 48 h; at 10 µM (top of the series)
Summary of the method: (§1)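 Assay system: clinical Candida albicans isolate CaCi-2, resistant to fluconazole; amount: inoculum OD600 0.00015; medium: RPMI-based defined growth medium buffered with MOPS; also added: fluconazole 8 µg/mL; incubation: 48 h humidified 37 °C exposure, 2 h room-temperature dye step; detection: Alamar Blue fluorescence, 1:200 final dye, Ex 544 nm, Em 590 nm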

Structure (SMILES) | activity change, negative = inhibition
COC(=O)Cn1nc(-c2cncnc2)c2ccccc21 | -5.14% (inactive)

Same assay, conditions: C. albicans CaCi-2 + fluconazole, Alamar Blue growth, 48 h; at 12 µM (top of the series)

Structure (SMILES) | activity change, negative = inhibition
COC(=O)CCn1nc(-c2ccccc2)c2ccccc21 | 1.2% (inactive)
CC(C)OC(=O)Cn1nc(-c2ccccc2)c2ccccc21 | 11.7% (inactive)
COCCn1nc(-c2ccccc2)c2ccccc21 | -9.42% (inactive)
N#CCn1nc(-c2ccccc2)c2ccccc21 | -18.5% (inactive)
CCOC(=O)Cn1nc(-c2ccccc2)c2ccccc21 | 4.8% (inactive)
COC(=O)Cn1nc(-c2ccccc2)c2ccc(C#N)cc21 | -14.7% (inactive)
O=C(Cn1nc(-c2ccccc2)c2ccccc21)Oc1ccccc1 | -4.43% (inactive)
COC(=O)Cn1nc(-c2ccc(C(F)(F)F)cc2)c2ccccc21 | -0.629% (inactive)
c1ccc(-c2nn(Cc3nn[nH]n3)c3ccccc23)cc1 | -7.06% (inactive)
CC(C)(C)OC(=O)Cn1nc(-c2ccccc2)c2ccccc21 | 17.1% (inactive)
c1ccc(-c2nn(Cc3ncco3)c3ccccc23)cc1 | 1.86% (inactive)

Test system: C. albicans CaCi-2 (fluconazole-resistant clinical isolate) + fluconazole, Alamar Blue growth, 48 h
Assay: as above
Conditions: not given
Summary of the method: as §1

Structure (SMILES) | AC50
COC(=O)Cn1nc(-c2cccc(OC)c2)c2ccccc21 | 0.44 µM
COC(=O)Cn1nc(-c2ccc(OC)cc2)c2ccccc21 | 4.22 µM
COC(=O)Cn1nc(-c2ccccc2OC)c2ccccc21 | 6.22 µM
COC(=O)Cn1nc(-c2ccccc2)c2cc(OC)ccc21 | 10.4 µM
COC(=O)Cn1nc(-c2ccccc2)c2ccc(Cl)cc21 | 3.79 µM
O=C(Cn1c2ccccc2c2nc3n(c(=O)c21)CCS3)N1CCCC1 | 1.04 µM and 1.87 µM
COC(=O)Cn1nc(-c2ccccc2)c2ccccc21 | 1.2 µM
COC(=O)Cn1nc(-c2cccc(C)c2)c2ccccc21 | 0.647 µM
COC(=O)Cn1nc(-c2ccccc2)c2ccc(F)cc21 | 5.1 µM
COC(=O)Cn1nc(-c2ccc(F)cc2)c2ccccc21 | 5.61 µM
COC(=O)Cn1nc(-c2ccccc2)c2cc(C)ccc21 | 3.28 µM
COC(=O)Cn1nc(-c2ccccc2)c2ccc(OC)cc21 | 7.51 µM
COC(=O)Cn1c2ccccc2c2nc3n(c(=O)c21)CCS3 | 3.83 µM
COC(=O)Cn1nc(-c2cccc(F)c2)c2ccccc21 | 1.41 µM
COC(=O)Cn1nc(-c2ccccc2)c2cc(F)ccc21 | 4.63 µM
COC(=O)Cn1nc(-c2ccccc2)c2ccc(C)cc21 | 3.14 µM
